For orientation: inhibition means the drop in the measured response relative to a control, in per cent. Usually viability stands for a read-out of living cells in per cent, often relative to untreated cells.

Values joined by “and” are separate entries in the source; they are usually repeats but may differ in a detail not shown here. Equal entries are not always repeated. Active and inactive are the calls of the source. Unless noted, how the calls were made is not given here.

48 compounds from PubChem BioAssay can be followed below.

In assay [1] the target is Pantothenate synthetase (Mycobacterium tuberculosis (strain ATCC 25618 / H37Rv)) (UniProt P9WIL5). In words: Recombinant Mtb pantothenate synthetase (PanC) inhibitors, coupled enzyme, confirmatory (AID 375).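 Further: 0% = full reaction with vehicle and 100% = no enzyme background.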 The conditions noted are these: coupled enzyme assay; at 10 µM, stronger effect = higher value.
A short description of assay [2]: reducers of endogenous Her2 protein level, primary screen, SKBR3 breast tumor cells, AlphaScreen, ATP viability (AID 461;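 active means Her2 level under about 52% in both replicate screens, with viability over 70% of control, limit read from the data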;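 on Her2 level: lower value means less Her2 protein in the cells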;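 on viability: percent of carrier control wells set as 100% viability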). To be noted: 18-24 h, measured here: SKBR3 viability, ATP luminescence, at 10 µM. In general terms: Bead proximity is the source of the signal in Alpha formats.
Assay [3] deals with Receptor tyrosine-protein kinase erbB-2 (Homo sapiens) (UniProt P04626). The description is as above. The conditions noted are these: 18-24 h, at 10 µM, stronger effect = lower value.
Assay [4] in a line: SK-BR-3 cell growth inhibitors, pilot screen, 24 h, human (AID 572;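 active means viability at or below 10% of carrier control in both of two separate runs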;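 further: compound exposure lasted between 18 and 24 h rather than exactly 24 h; 100% = carrier-treated control wells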). To be noted: SK-BR-3 viability, CellTiter-Glo luminescence, at 10 µM, stronger effect = lower value. In general terms: In ATP-based viability assays light output follows the ATP content of the culture.
Assay [5] can be described thus: HUVEC growth inhibition – cell-based, human, primary screen (AID 575;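 active means viability at or below 30% in both replicate assays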;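 further: 100% = median of untreated cell wells with 0.1% DMSO on each plate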). To be noted: HUVEC proliferation, CellTiter-Glo luminescence, 72 h; at 10 µM; stronger effect = lower value. The gist of the method:
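System: primary human umbilical vein endothelial cells; Quantity: 1250 endothelial cells in each well; Buffer or medium: supplemented EBM, 2% fetal bovine serum; Doses: one dose, 10 µM final, 0.1% DMSO; Incubation: 72 h compound incubation; Technique: ATP-based CellTiter-Glo luminescent read; Evaluation: percent of median DMSO-control luminescence; Controls: vehicle and MePR control wells.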

Assay [6] is described as follows: growth inhibitors of H69AR lung tumor, primary screen, human, duplicate replicates (AID 580;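 active means viability at or under a set limit in both replicates, limit being median viability minus 3 SD, cut at about 48% in these data, passing the limit was not always enough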;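 further: 100% = mean luminescence of untreated wells and 0% = no signal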). To be noted: H69AR lung tumor cells viability, ATP luminescence, 72 h; at 10 µM; stronger effect = lower value.
Assay [7] can be described thus: reversal of MRP1-mediated doxorubicin resistance, pilot screen, H69AR cells, doxorubicin co-treatment (AID 601;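 active means viability loss from added drug above about 55%, and viability with drug at most 40%, in both replicates, limit read from the data, passing the limit was not always enough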). The conditions noted are these: CellTiter-Glo, 72 h, at 10 µM; for differential viability (reversal): stronger effect = higher value.
Setting [8] is: H69AR cells + 2 uM doxorubicin, measured here: viability with 2 uM doxorubicin, stronger effect = lower value.
Setting [9] is: H69AR cells, compound alone cytotoxicity.

Chain of Receptor tyrosine-protein kinase erbB-2 (Homo sapiens) (P04626 whole entry, looked up): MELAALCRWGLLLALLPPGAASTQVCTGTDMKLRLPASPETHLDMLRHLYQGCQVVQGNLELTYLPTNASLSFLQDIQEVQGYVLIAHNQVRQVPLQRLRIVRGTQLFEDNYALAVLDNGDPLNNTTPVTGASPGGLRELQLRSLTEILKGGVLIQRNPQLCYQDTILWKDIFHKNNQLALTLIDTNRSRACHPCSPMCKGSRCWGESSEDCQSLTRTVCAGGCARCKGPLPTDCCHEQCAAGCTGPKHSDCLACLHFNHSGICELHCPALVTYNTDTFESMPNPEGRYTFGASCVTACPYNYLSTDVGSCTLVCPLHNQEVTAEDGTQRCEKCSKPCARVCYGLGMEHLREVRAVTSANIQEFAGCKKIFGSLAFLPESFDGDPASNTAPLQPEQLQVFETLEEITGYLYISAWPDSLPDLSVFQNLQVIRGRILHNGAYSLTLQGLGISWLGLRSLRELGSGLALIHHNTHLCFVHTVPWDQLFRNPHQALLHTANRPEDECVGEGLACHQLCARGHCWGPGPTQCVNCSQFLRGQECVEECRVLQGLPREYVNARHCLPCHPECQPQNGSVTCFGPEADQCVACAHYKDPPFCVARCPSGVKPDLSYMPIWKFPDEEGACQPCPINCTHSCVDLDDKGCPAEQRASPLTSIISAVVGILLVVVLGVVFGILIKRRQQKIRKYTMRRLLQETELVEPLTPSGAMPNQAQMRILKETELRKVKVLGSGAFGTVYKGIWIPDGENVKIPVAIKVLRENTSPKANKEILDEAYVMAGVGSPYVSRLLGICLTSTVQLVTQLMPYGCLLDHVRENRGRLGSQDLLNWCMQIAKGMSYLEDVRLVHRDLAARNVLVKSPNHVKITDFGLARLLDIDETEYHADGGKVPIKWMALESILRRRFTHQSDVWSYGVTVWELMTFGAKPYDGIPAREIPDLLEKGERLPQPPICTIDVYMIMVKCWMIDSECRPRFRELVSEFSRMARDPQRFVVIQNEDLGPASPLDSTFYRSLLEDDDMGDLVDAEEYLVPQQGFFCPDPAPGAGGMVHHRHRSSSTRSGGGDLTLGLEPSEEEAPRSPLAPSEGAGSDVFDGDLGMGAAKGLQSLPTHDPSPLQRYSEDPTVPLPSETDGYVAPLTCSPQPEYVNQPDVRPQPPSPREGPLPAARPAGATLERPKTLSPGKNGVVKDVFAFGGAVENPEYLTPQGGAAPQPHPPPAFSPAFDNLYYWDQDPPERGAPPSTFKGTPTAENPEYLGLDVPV
Chain of Pantothenate synthetase (Mycobacterium tuberculosis (strain ATCC 25618 / H37Rv)) (P9WIL5 whole entry, looked up): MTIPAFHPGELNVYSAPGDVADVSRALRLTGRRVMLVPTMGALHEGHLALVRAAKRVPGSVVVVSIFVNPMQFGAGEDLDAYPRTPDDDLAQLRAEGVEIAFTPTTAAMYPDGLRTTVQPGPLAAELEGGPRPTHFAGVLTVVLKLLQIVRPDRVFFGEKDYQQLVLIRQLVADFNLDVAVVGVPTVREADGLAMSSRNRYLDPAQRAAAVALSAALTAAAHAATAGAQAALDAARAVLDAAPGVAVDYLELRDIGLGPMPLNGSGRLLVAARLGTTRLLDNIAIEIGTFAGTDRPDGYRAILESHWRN

On to `CC(=O)N1CCN(c2ccc(S(=O)(=O)N3CCCCC3)cn2)CC1`, for which the inhibition in assay [1] was 0% (inactive).

As for `CC1(C)Cc2nc3oc4c(N(CCO)Cc5ccccc5)ncnc4c3cc2CO1`, the inhibition in assay [1] is 0% (inactive).

Take `O=C(NCCCN1CCCC1=O)c1cccnc1`: the inhibition in assay [1] was 4% (inactive).

Take `COc1ccccc1CN1CCCC(C(=O)N(C)Cc2ccccc2)C1` (stereo not drawn): in assay [1], the inhibition is 0% (inactive).

Turning to `CCCOC(=O)/C(C(N)=NCc1ccccc1)=C(\O)OCCC`, in assay [1], the inhibition is 0% (inactive).

In the case of `CCCCn1c(SCC(=O)N2CC(=O)Nc3ccccc32)nnc1-c1ccoc1C`, the inhibition in assay [1] is 3% (inactive).

On to `Cc1ccc2c(c1)-c1c(cnn1CC(=O)NC(C)CCc1ccco1)CO2` (stereo not drawn), for which the inhibition in assay [1] was 0% (inactive).

On to `COC(=O)c1ccc2c(c1)C(=O)N(C1CCCCC1)C2=O`, for which, in assay [1], the inhibition is 9% (inactive).

Regarding `CCC(C)(C(=O)NC1CCCCC1)N(Cc1ccco1)C(=O)c1ccc2c(c1)OCO2` (stereo not drawn), the inhibition in assay [1] was 0% (inactive).

For the compound `CNC(=O)c1ccsc1NC(=O)CN1C(=O)CCC1=O`, the inhibition in assay [1] is 0% (inactive).

Regarding `C1CCN=C(Nc2nc3c(s2)CCCC3)CC1`, the inhibition in assay [1] was 3% (inactive).

`CCc1cccc2c(=O)c(C(=O)N3CCCCCC3)c[nH]c12`: the inhibition in assay [1] is 0% (inactive).

With `O=C(CN1CCC(O)(c2ccc3c(c2)OCO3)CC1)OC1CCCCC1`, the inhibition in assay [1] was 0% (inactive).

`Cc1ccc(S(=O)(=O)n2nc(OC(=O)c3ccco3)cc2N)cc1`: in assay [1], the inhibition is 2% (inactive).

On to `CC(=O)Oc1cccc(/C=c2\sc3nc(-c4ccco4)nn3c2=O)c1`, for which the inhibition in assay [1] is 8% (inactive).

As to `CC(C)(Oc1ccc(CCNC(=O)c2ccc(Cl)cc2)cc1)C(=O)O`, the inhibition in assay [1] was 0% (inactive).

For the compound `CC1C=CC(C)C(C(=O)O)C1C(=O)O` (stereo not drawn), the inhibition in assay [1] was 0% (inactive).

As to `CN(CC(=O)N1CCCc2c1c(=O)oc1ccc(O)cc21)Cc1ccccc1`, the inhibition in assay [1] was 0% (inactive).

For the compound `FC(F)(F)c1ccc(Sc2nnc(-c3cccs3)n2CC2CCCO2)nc1` (stereo not drawn), in assay [1], the inhibition is 0% (inactive).

In the case of `Cc1ccc(C(=O)NC(Cc2c[nH]c3ccccc23)C(=O)O)o1` (stereo not drawn), the inhibition in assay [1] is 0% (inactive).

For `Cn1c(=O)[nH]c(=O)c2c1nc(Br)n2Cc1ccccc1F`, the inhibition in assay [1] is 0% (inactive).

As for `O=C(CN(Cc1ccc(F)cc1)C(=O)Cn1nnc2ccccc21)NCC1CCCO1` (stereo not drawn), the inhibition in assay [1] is 0% (inactive).

On to `Cn1nnnc1SCC(=O)Nc1ccccc1-c1ccccc1`, for which, in assay [1], the inhibition was 2% (inactive).

`Cc1ccc2nsnc2c1S(=O)(=O)N1CCN(Cc2ccc3c(c2)OCO3)CC1`: in assay [1], the inhibition is 5% (inactive).

Take `O=C1CCc2cc(S(=O)(=O)N3CCC(C(=O)NCc4ccccn4)CC3)ccc2N1`: the inhibition in assay [1] was 0% (inactive).

For the compound `CC(=O)C1=C(C)Nc2ncnn2C1c1cccc(OCc2ccccc2)c1` (stereo not drawn), in assay [1], the inhibition is 0% (inactive).

For `CCOC(=O)c1oc2ccccc2c1NC(=O)COC`, the inhibition in assay [1] was 0% (inactive).

Take `COCCn1c(-c2ccc(OC)c(OC)c2)nc2ccccc21`: the inhibition in assay [1] is 0% (inactive).

For `O=C(O)/C=C/c1ccc(O)c(O)c1`, the inhibition in assay [1] was 1% (inactive).

As for `COc1ccc(CCNC(=O)C2CCCN(c3nn4c(=O)cc(C)nc4s3)C2)cc1OC` (stereo not drawn), the inhibition in assay [1] was 0% (inactive).

For `CCCN1CCC(NC(=O)Nc2ccc(OC)c(OC)c2)CC1`, in assay [1], the inhibition was 0% (inactive).

As to `COc1ccc2cc(C#N)c(SCC(=O)N3CCCC3)nc2c1`, the inhibition in assay [1] was 7% (inactive).

Take `Cc1occc1-c1nnc(SCC(=O)N2CCOCC2)n1Cc1ccco1`: the inhibition in assay [1] was 6% (inactive).

Take `COc1cc2nc(N3CCN(C(=O)C4COc5ccccc5O4)CC3)nc(N)c2cc1OC` (stereo not drawn): the inhibition in assay [1] is 3% (inactive).

In the case of `COc1ccc(C(=O)NC(=O)CSc2nnc(-c3ccco3)n2-c2ccccc2)cc1`, in assay [1], the inhibition is 0% (inactive).

For the compound `CCOCCn1c(CN2CCC(Cc3ccccc3)CC2)nc2c1c(=O)n(C)c(=O)n2C`, the inhibition in assay [1] is 0% (inactive).

For the compound `CCOC(=O)C1CCN(C(=O)Nc2ccc3nc(C)c(C)nc3c2)CC1`, the inhibition in assay [1] was 0% (inactive).

With `Cc1nn(-c2ccccc2)c(C)c1C(=O)OCC(=O)c1c(N)n(CC(C)C)c(=O)n(C)c1=O`, the inhibition in assay [1] is 9% (inactive).

As for `COc1ccc2[nH]cc(CCN(C)C)c2c1`, in assay [1], the inhibition was 0% (inactive). For the same compound, the viability in assay [2] was 108%; in assay [4], 108% (inactive); in assay [5], 86.3% (inactive); in assay [6] it was 108% (inactive); in assay [7] (setting [8]) it was 99.5%; in assay [7] (setting [9]) it was 108%. Moreover, the Her2 level in assay [3] is 126% (inactive). For the same compound, the differential viability (reversal) in assay [7] (H69AR cells + 2 uM doxorubicin) was 8.63% (inactive).

For the compound `Cn1c(=O)[nH]c(=O)c2c1nc(NCCCn1ccnc1)n2Cc1ccccc1`, the inhibition in assay [1] was 0% (inactive).

As for `CC[C@@H]1C(=O)OC[C@@H]1Cc1cncn1C`, the inhibition in assay [1] was 0% (inactive). Moreover, the viability in assay [2] was 94%; in assay [4], 94% (inactive) and 104% (inactive); in assay [5], 101% (inactive) and 91.9% (inactive); in assay [6], 102% (inactive) and 96% (inactive); in assay [7] (setting [8]), 89.8% and 98.8%; in assay [7] (setting [9]) it was 102% and 96%. The Her2 level in assay [3] is 107% (inactive). The differential viability (reversal) in assay [7] (H69AR cells + 2 uM doxorubicin) was 12.4% (inactive) and -2.8% (inactive).

Regarding `CN(C)[C@@H]1C(=O)C(C(N)=O)=C(O)[C@@]2(O)C(=O)C3=C(O)c4c(O)ccc(Cl)c4[C@@](C)(O)C3C[C@@H]12` (stereo partly drawn), the inhibition in assay [1] is 1% (inactive). The viability in assay [2] was 119%; in assay [4], 119% (inactive); in assay [5] it was 104% (inactive); in assay [6], 96.8% (inactive); in assay [7] (setting [8]), 94.5%; in assay [7] (setting [9]), 96.8%. Besides, in assay [3], the Her2 level is 104% (inactive). For the same compound, in assay [7] (H69AR cells + 2 uM doxorubicin), the differential viability (reversal) is 2.32% (inactive).

Consider `Cn1c(=O)c(=O)n(C)c2cc(S(=O)(=O)Nc3ccc4c(c3)OCCO4)ccc21`, for which the inhibition in assay [1] was 6% (inactive).

For `CCc1ccccc1NC(=O)CN(c1cccc(OC)c1)S(C)(=O)=O`, in assay [1], the inhibition was 7% (inactive).

Turning to `CC(C)N(CCC(C(N)=O)(c1ccccc1)c1ccccn1)C(C)C` (stereo not drawn), in assay [1], the inhibition is 0% (inactive). For the same compound, the viability was 85% in assay [2]; 85% (inactive) in assay [4]; 121% (inactive) in assay [5]; 91.8% (inactive) in assay [6]; 108% in assay [7] (setting [8]); 91.8% in assay [7] (setting [9]). The Her2 level in assay [3] was 114% (inactive). In assay [7] (H69AR cells + 2 uM doxorubicin), the differential viability (reversal) is -15.8% (inactive).

As to `CC(=O)[C@H]1CC[C@H]2[C@@H]3CC[C@H]4C[C@H](O)CC[C@]4(C)[C@H]3C(=O)C[C@]12C`, the inhibition in assay [1] is 0% (inactive). Also, the viability in assay [2] was 112%; in assay [4] it was 112% (inactive); in assay [5] it was 118% (inactive); in assay [6], 104% (inactive); in assay [7] (setting [8]) it was 92%; in assay [7] (setting [9]) it was 104%. Moreover, the Her2 level in assay [3] was 108% (inactive). Also, the differential viability (reversal) in assay [7] (H69AR cells + 2 uM doxorubicin) is 12.1% (inactive).

As for `CC1Cc2ccccc2N1C(=O)C12CCC(C)(C(=O)C1)C2(C)C` (stereo not drawn), the inhibition in assay [1] was 3% (inactive).

On to `CCOC(=O)N1CCC(NC(=O)c2ccc3nc(N4CCOCC4)sc3c2)CC1`, for which the inhibition in assay [1] was 5% (inactive).
